Hits are enriched below; roughly 2.7% of the tested compounds scored in any of these assays.
Rpn11 inh – blocks the human proteasome subunit Rpn11; 360,000 compounds, 0.59% hits; AID 588493; inhibition, % at 20 µM; human 26S proteasome, Ub4-pepOG fluorescence polarization; 20S core pre-blocked with epoxomicin;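 active means inhibition at 20 µM, scaled to each plate's controls, above about 33%, limit read from the data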
NadD block – NadD (S. aureus) enzyme inhibition | purified NadD enzyme, colorimetric absorbance read-out | inhibition, % at 20 µM | 360,000 compounds, 0.78% hits | AID 602399; in the data active means inhibition above about 26%
TPT1 inhibitor – blocks Candida albicans tRNA 2'-phosphotransferase; recombinant caTPT1, FP RNA substrate dephosphorylation; inhibition, % at 5 µM; 300,000 compounds, 0.81% hits; AID 1962;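 active means inhibition above the mean of all tested compounds plus 3 SD, set per screening campaign, cut at about 24% in these data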;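 further: plate controls were DMSO alone for no effect and ferristatin control at 100 nM for full effect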
CSN deneddyl inh – inhibitors of human CSN-mediated cullin deneddylation; Purified CSN, SCF-Nedd8-OG deneddylation, fluorescence polarization; inhibition, % at 12.5 µM; 360,000 compounds, 0.38% hits; AID 651999;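 active means pattern-corrected inhibition above about 35%, with an unprinted fluorescence ratio check between 0.5 and 1.5, limit read from the data, passing the limit was not always enough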;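 further: 0% = enzyme with substrate and 100% = substrate without enzyme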
Target sequence (Q92905 whole entry, looked up, one chain of several): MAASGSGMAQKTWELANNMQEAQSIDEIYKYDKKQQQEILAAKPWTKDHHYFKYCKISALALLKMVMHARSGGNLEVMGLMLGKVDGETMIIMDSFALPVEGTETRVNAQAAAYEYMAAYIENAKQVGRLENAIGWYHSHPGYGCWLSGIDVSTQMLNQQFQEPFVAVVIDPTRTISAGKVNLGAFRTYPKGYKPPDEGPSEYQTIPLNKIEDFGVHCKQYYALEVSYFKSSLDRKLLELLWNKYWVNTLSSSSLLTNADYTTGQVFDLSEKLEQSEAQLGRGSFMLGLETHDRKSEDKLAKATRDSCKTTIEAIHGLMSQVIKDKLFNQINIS
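assay system = purified human Csn5 enzyme expressed in HEK293T cells | amount = 0.24 nM enzyme | buffer or medium = Tris/NaCl/DTT buffer, pH 7.5 | reagent = 10 nM SCFSkp2-Nedd8OG | compound = one concentration, 12.5 µM, 0.25% DMSO | times = 90 min reaction at room temperature | signal = FP | read-out basis = % inhibition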
HNF4A DNA FP – change in binding of human HNF4 alpha to DNA; HNF4a-FITC DNA binding, fluorescence polarization, 1 h; activity change, % at 10 µM; 360,000 compounds, 0.3% hits; in the data active means activity change above about 30%, passing the limit was not always enough
PP1 inh – blocks human PP1-alpha phosphatase, a PP5 counter-screen; P62136; purified PP1alpha, OMFP fluorescence; inhibition, % at 6.7 µM; 320,000 compounds, 0.9% hits; AID 2235;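 active means inhibition above the mean inhibition of all tested compounds plus 3 SD, computed separately for each screening campaign, cut at about 15% in these data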
caTPT1 confirm – TPT1 (C. albicans) inhibition, confirmation; recombinant caTPT1, fluorescence polarization, RNase T1 coupled; AID 2149; inhibition, % at 5 µM; 2,400 compounds, 74% hits; shares compounds with TPT1 inhibitor;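 active means inhibition above the primary screen limit, the mean inhibition of all tested compounds plus 3 SD, cut at about 25% in these data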
RNase T1 inh – RNase T1 inhibition in TPT1 counter-screen; shares compounds with TPT1 inhibitor; RNase T1 cleavage, fluorescence polarization, 1536-well; inhibition, % at 5 µM; 2,400 compounds, 83% hits; AID 2153;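 active means inhibition above the solvent-only control well mean plus 3 SD, limit set per screening run, cut at about 23% in these data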;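 further: plate controls were DMSO wells with enzyme for no effect and wells without RNase T1 for full effect; inhibitors block cleavage so intact labeled substrate keeps polarization high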
Target sequence (P00651 whole entry, looked up): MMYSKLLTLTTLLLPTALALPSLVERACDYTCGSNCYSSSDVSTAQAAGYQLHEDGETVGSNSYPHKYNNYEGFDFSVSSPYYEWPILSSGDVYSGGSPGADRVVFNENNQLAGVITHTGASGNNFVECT
* = called active by the depositor; . = no result given; ! = not active in a repeat.

SMILES | Rpn11 inh | NadD block | TPT1 inhibitor | CSN deneddyl inh | HNF4A DNA FP | PP1 inh | caTPT1 confirm | RNase T1 inh
COc1cc(OC)cc(C(=O)NCCCCc2ccccc2)c1 | 6 | -11 | 0 | 5 | 2 | 0 | . | .
Cc1cc2nc(/C(C#N)=C\c3ccc(-c4ccccc4C(=O)O)o3)[nH]c2cc1C | . | 13 | 138* | 118 | 148 | -4 | 145* | 136*
N=C(N)SCc1nc2ccccc2c(=O)n1-c1ccccc1 | 26 | 12 | 26*! | 2 | 16 | 3 | 28* | 37*
Cc1nn(CC(=O)NCCC2=CCCCC2)c(C)c1[N+](=O)[O-] | 1 | -3 | 3 | -4 | 3 | -6 | . | .
CC[n+]1ccc(/C=C/c2c[nH]c3ccccc23)cc1 | . | 14 | 64* | 66 | 83 | -4 | 60* | 67*
Cc1nc(-c2coc3cc(C)c(N=O)c(O)c3/c2=N\N)cs1 | 3 | -1 | 80* | 2 | 1 | -4 | 9 | 15
O=C(c1ccco1)[C@@H]1[C@@H]2C(=O)N(c3ccc(F)cc3)C(=O)[C@@H]2[C@H]2C=Cc3ccccc3N21 | 14 | 12 | 30* | 6 | 18 | 11 | 21 | 31*
Cc1cccc(C)c1N=Cc1c(O)n(-c2nccs2)c(=O)c2ccccc12 | -30 | 6 | 1 | -7 | 1 | 4 | . | .
COc1cc(/C=C2\SC(c3ccc(C)cc3)=NC2=O)cc(OC)c1OC | . | -1 | 30* | 49* | 51* | 3 | 40* | 50*
COc1ccc(/C=N/NC(=O)c2cc(-c3ccccc3OC)nc3ccccc23)cc1COC(C)=O | -1 | 9 | -1 | 2 | 2 | 1 | . | .
CCOC(=O)[C@]12CCCC=C1N(Cc1ccccc1)C(=O)[C@H](CC(=O)NCCCOC)C2 | . | . | . | 0 | -2 | . | . | .
CCCCc1ccc(C2C(C#N)=C(N)SC(N)=C2C#N)s1 | . | . | 137* | . | . | 3 | 64* | 76*
CCOc1nc(NC2CCCC2)nc(N2CCC(C)CC2)n1 | -9 | 3 | -2 | -4 | -1 | -1 | . | .
COC(=O)Cn1cc(/C=C/c2cc[n+](C)cc2)c2ccccc21 | . | 10 | 35* | 68 | 92 | 1 | 41* | 49*
COc1ccc(/C=C\c2onc(C)c2S(=O)(=O)N2CCC(C(=O)NCc3ccco3)CC2)cc1 | 2 | -6 | 0 | 3 | -6 | -3 | . | .
Cc1cccc(N2CCN(C(=O)c3ccc4c(c3)OCCO4)CC2)c1C | -9 | 0 | 1 | 4 | -2 | 0 | . | .
CCN(CC)S(=O)(=O)c1cccc(C(=O)OCC(=O)NCc2ccccc2OC)c1 | -1 | 1 | -5 | -4 | 0 | -3 | . | .
O=C(O)COc1ccc(/C=C2\SC(=Nc3ccccc3)N(c3ccccc3)C2=O)cc1 | -1 | 2 | -2 | 0 | 1 | 4 | . | .
Cc1noc(C)c1COC(=O)c1ccc(F)c(S(=O)(=O)N2CCOCC2)c1 | 0 | -8 | . | 2 | 0 | -4 | . | .
O=C(O)CN1C(=O)/C(=C/C=C/c2ccccc2)SC1=S | 1 | 1 | 0 | 10 | 2 | 2 | . | .
O=C(O)c1ccccc1-c1ccc(/C=c2\sc3nc4cc(Br)cnc4n3c2=O)o1 | . | 26 | 84* | 186* | -5 | 4 | 131* | 122*
COCCN1C(=O)/C(=C/c2ccc(N3CCCC3)cc2C)SC1=S | . | 2 | 115* | 31 | 120 | -1 | 99* | 100*
COc1cc(/C=C/c2nc3ccccc3c(=O)[nH]2)ccc1O | 6 | -2 | . | 6 | 6 | . | . | .
NC(=O)CC(NC(=O)Cc1cccc2ccccc12)c1ccc(N2CCCCCC2)c([N+](=O)[O-])c1 (centres undefined) | 2 | -4 | -2 | 2 | -3 | 4 | . | .
Cc1cc(/C=C2\SC(=S)NC2=O)c(C)n1C1CC1 | . | 20 | 74* | 31 | 56* | 2 | 107* | 117*
SMILES | Rpn11 inh | NadD block | TPT1 inhibitor | CSN deneddyl inh | HNF4A DNA FP | PP1 inh | caTPT1 confirm | RNase T1 inh
CC(=Nc1cccc(C)c1)c1sc2ccccc2c1O | 29 | -3 | 42* | 9 | 16 | -2 | 68* | 80*
CCC(C)N1CCNCC1 (centres undefined) | 3 | -4 | 33* | -2 | -4 | -1 | -1 | 4
Nc1ccc(NC(=O)c2cccc(C(=O)Nc3ccc(N)cc3Cl)c2)c(Cl)c1 | -4 | -3 | 1 | 6 | 5 | -2 | . | .
Cc1ccc(N/C=C/C(=O)c2ccco2)c(O)c1 | 39 | -1 | 29* | 2 | 9 | -2 | 46* | 55*
COc1ncnc2c1ncn2CCCNCc1ccc(C)o1 | 5 | 2 | . | 6 | 0 | . | . | .
CC(=O)Nc1cccc(-c2ccnc3c2CC(C)(C(=O)Nc2cccc(NS(C)(=O)=O)c2)O3)c1 (centres undefined) | -5 | -1 | . | 3 | 0 | . | . | .
C/C(=N\Nc1ccc([N+](=O)[O-])cc1)c1ccc(O)cc1 | . | 4 | 94* | 14 | 51* | 5 | 91* | 100*
Cc1cc(/C=N/Nc2ccc([N+](=O)[O-])cn2)c(C)n1-c1ccccc1 | 30 | 31* | 31* | 1 | 7 | 14 | 35* | 47*
O=C(/C=C/c1ccc(Cl)c(C(F)(F)F)c1)N1CCN(c2ccccn2)CC1 | 2 | -7 | 0 | 2 | 1 | 4 | . | .
O=C(Nc1ccc(-c2nc3ccccc3[nH]2)cc1)C1CCCN(Cc2ccn[nH]2)C1 (centres undefined) | -2 | 2 | . | -2 | 1 | . | . | .
Cc1ccc(N=Nc2[nH]c3ccccc3c2O)cc1 | -25 | 8 | 24* | 8 | 7 | 0 | -8 | 3
CCOC(=O)C1=C(C)N=c2s/c(=C/c3ccco3)c(=O)n2C1c1cccc(OC)c1 (centres undefined) | . | . | 31* | . | . | 4 | 25* | 35*
CC(=O)c1ccc(OCC(O)CN2CCN(S(=O)(=O)c3c(C)c(C)cc(C)c3C)CC2)cc1 (centres undefined) | -4 | -6 | -1 | 3 | 2 | 1 | . | .
Cc1cc(OCC(O)CN(C)C(=O)C(C)Oc2ccccc2)ccc1Cl (centres undefined) | 1 | -11 | -1 | 4 | 1 | -4 | . | .
O=C1S/C(=C/c2ccc(N3CCOCC3)o2)C(=O)N1Cc1c(F)cccc1Cl | . | 9 | 139* | -72 | 149 | -2 | 177* | 162*
COc1ccc(-c2csc(C(NC(C)=O)c3ccc(F)c(F)c3)n2)cn1 (centres undefined) | -2 | 1 | . | -6 | -5 | . | . | .
Cc1ccc(S(=O)(=O)c2c(N)n(CCCN(C)C)c3nc4ccccc4nc23)cc1 | 8 | -8 | -3 | 2 | 1 | -1 | . | .
CC(=O)NC(c1ccc(C)cc1)c1cc(Cl)c2cccnc2c1O (centres undefined) | 8 | 3 | . | 5 | -5 | . | . | .
O=C(O)COc1ccc(/C=C/c2nc3ccc([N+](=O)[O-])cc3s2)cc1 | 26 | -7 | 10 | 8 | 5 | -3 | . | .

Assay outcomes: PubChem BioAssay, several laboratories
